Measured values: ChEMBL document CHEMBL1177857, “Functionalized aurones as inducers of NAD(P)H:quinone oxidoreductase 1 that activate AhR/XRE and Nrf2/ARE signaling pathways: synthesis, evaluation and SAR” (Eur J Med Chem, 2010)
The source made the active and inactive calls. The rule behind the calls is not given here.

Experiments:
[1] = Cytotoxicity against mouse Hepa-1c1c7 cells assessed as cell survival at 25 uM after 48 hrs by MTT assay; format: cell-based; settings: read-out: Activity
Procedure, shortened: (§1)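 MTT (0.5 mg/ml) added for 3 h at 37 °C, formazan dissolved in DMSO and read at 590 nm. Survival (%) = (A treated − A blank)/(A untreated − A blank) × 100.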

[2] = Cytotoxicity against mouse Hepa-1c1c7 cells assessed as cell survival at 5 uM after 48 hrs by MTT assay; format: cell-based; settings: read-out: Activity; procedure, shortened: as §1
CYP1A1 [3] = molecular target: T1, CYP1A1 (Mus musculus, UniProt P30561); experiment: Induction of Ah receptor in mouse Hepa-1c1c7 cells assessed as induction of CYP1A1 activity at 25 uM after 48 hrs by EROD assay relative to control; format: cell-based; settings: probe ethoxyresorufin (EROD), read-out: FC
T1 sequence (P30561 whole entry): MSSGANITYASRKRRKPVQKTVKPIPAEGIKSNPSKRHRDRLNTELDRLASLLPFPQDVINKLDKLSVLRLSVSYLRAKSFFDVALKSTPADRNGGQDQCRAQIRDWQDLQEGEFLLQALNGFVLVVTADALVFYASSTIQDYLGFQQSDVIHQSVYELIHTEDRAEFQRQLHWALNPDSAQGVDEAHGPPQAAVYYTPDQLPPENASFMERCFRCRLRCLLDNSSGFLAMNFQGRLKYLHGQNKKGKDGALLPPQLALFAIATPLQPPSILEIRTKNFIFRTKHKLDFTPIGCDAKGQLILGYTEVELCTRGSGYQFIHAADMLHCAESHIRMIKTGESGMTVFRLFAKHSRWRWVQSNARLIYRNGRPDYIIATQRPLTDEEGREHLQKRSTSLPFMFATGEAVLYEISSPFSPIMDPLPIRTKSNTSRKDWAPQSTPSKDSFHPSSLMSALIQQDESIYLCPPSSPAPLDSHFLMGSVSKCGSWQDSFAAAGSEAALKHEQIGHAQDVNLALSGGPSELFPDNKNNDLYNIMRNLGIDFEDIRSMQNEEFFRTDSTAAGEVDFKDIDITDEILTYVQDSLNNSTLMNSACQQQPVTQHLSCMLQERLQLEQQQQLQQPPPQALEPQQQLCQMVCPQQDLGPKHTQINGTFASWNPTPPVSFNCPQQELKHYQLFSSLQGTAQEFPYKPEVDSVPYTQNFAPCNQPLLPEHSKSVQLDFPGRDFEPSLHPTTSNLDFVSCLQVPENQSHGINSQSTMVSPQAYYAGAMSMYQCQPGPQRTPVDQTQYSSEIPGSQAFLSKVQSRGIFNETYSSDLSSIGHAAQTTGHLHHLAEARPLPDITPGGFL
Procedure, shortened: (§2)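 Hepa1c1c7 cells at 10⁴/well grown 24 h, then given compound at one fixed concentration for 48 h. After a PBS wash, cells incubated 40 min at 37 °C with 5 µM 7-ethoxyresorufin plus 2 mM salicylamide. Resorufin fluorescence read at ex 530/em 590 nm. Fold induction = (F cells+compound − F blank)/(F control − F blank); mean ± SD, n = 3.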

[4] = Induction of NQO1 activity in mouse Hepa-1c1c7 cells at 5 uM after 48 hrs relative to control
[5] = Induction of NQO1 activity in mouse Hepa-1c1c7 cells at 25 uM after 48 hrs relative to control
CYP1A1 [6] = molecular target: T1, CYP1A1; experiment: Induction of Ah receptor in mouse Hepa-1c1c7 cells assessed as induction of CYP1A1 activity at 10 uM after 48 hrs by EROD assay relative to control; format: cell-based; settings: probe ethoxyresorufin (EROD), read-out: FC; procedure, shortened: as §2
Hepa-1c1c7 [7] = experiment: Induction of human NQO1 gene expression in mouse Hepa-1c1c7 cells co-transfected with pGL3-ARE at 10 to 25 uM after 24 hrs by luciferase reporter gene assay; format: functional, cell-based
Procedure, shortened: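 Hepa1c1c7 cells at about 50% confluency co-transfected with pGL3-ARE firefly luciferase (human NQO1 ARE) and pRL-CMV Renilla as transfection control. After 24 h, cells exposed to compound (10 or 25 µM). Dual luciferase read-out expressed as fold over control; mean ± SD of 3 independent transfections, t-test.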

Hepa-1c1c7 [8] = experiment: Increase of Nrf2 protein level in mouse Hepa-1c1c7 cells at 10 uM for 6 hrs Western blotting relative to control; format: functional, cell-based
Procedure, shortened: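 Hepa1c1c7 cells exposed to compound at 10 µM for 6 h, with MG132 (25 µM) as reference. Lysates made in digitonin/EDTA with protease inhibitors; 50 µg protein run on 15% SDS-PAGE, blotted to nitrocellulose and probed for Nrf2 with β-actin loading control. Bands quantified by densitometry against untreated control, 3 experiments, independent t-test.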

[9] = Transcriptional activation of Nrf2/ARE signaling pathway in mouse Hepa-1c1c7 cells assessed as increase in cellular GSH level at 10 uM after 24 hrs by Ellman's method; format: functional, cell-based
Procedure, shortened: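 Hepa1c1c7 cells at 10⁶/plate grown 24 h, then given compound at 10 µM final for 24 h. Pellets extracted with 3% sulfosalicylic acid. Total GSH measured by DTNB recycling (0.6 mM DTNB, 0.2 mM NADPH, GSH reductase) as ΔA412 over 5 min against a GSH standard curve. Values normalized to Bradford protein from a parallel plate; mean ± SEM, n = 3.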

[10] = Upregulation of TrxR protein expression in mouse Hepa-1c1c7 cells at 10 uM after 24 hrs by Western blotting relative to control; format: functional, cell-based
Procedure, shortened: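 Hepa1c1c7 cells exposed to compound at 10 µM for 24 h. Digitonin/EDTA lysates (50 µg protein) separated on 15% SDS-PAGE, blotted to nitrocellulose and probed with anti-TrxR antibody. Band intensity compared with untreated control; representative of 3 experiments.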

CYP1A1 [11] = molecular target: T1, CYP1A1; experiment: Induction of Ah receptor in mouse Hepa-1c1c7 cells assessed as induction of CYP1A1 activity at 5 uM after 48 hrs by EROD assay relative to control; format: cell-based; settings: probe ethoxyresorufin (EROD), read-out: FC; procedure, shortened: as §2
Hepa-1c1c7 [12] = experiment: Induction of TrxR activity in mouse Hepa-1c1c7 cells at 10 uM after 24 hrs; format: cell-based
Procedure, shortened: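 Hepa1c1c7 cells treated with compound at 10 µM for 24 h. Digitonin/EDTA lysate (25 µg) incubated 20 min at 37 °C with 85 mM HEPES pH 7.6, 0.3 mM insulin, 660 µM NADPH, 2.5 mM EDTA and 5 µM human thioredoxin. Reaction quenched with DTNB in guanidine; A412 read, minus no-thioredoxin background. Fold versus control, mean ± SEM, n = 3.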

[13] = Induction of NQO1 activity in mouse Hepa-1c1c7 cells at 1 uM after 48 hrs relative to control
[14] = molecular target: NAD(P)H dehydrogenase [quinone] 1 (Homo sapiens) (UniProt P15559); experiment: Induction of […] NQO1 activity in mutant mouse BPrc1 cells assessed as concentration require for 2 fold induction after 48 hrs; format: cell-based
Procedure, shortened: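 Mutant Hepa1c1c7 line (Bp^rc1, defective Ah-receptor pathway) seeded at 10⁴ cells/well for 24 h, then exposed to compound for 48 h; final DMSO ≤0.5%. Cells lysed with 0.8% digitonin/2 mM EDTA. NQO1 read by menadione-driven MTT reduction (NADP, glucose-6-phosphate regenerating system, FAD, pH 7.4), stopped after 5 min with dicoumarol, A590. Activity taken relative to blank and control wells; CD = concentration doubling basal activity; mean ± SD of 3 determinations.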

Chain of NAD(P)H dehydrogenase [quinone] 1 (Homo sapiens) (P15559 whole entry): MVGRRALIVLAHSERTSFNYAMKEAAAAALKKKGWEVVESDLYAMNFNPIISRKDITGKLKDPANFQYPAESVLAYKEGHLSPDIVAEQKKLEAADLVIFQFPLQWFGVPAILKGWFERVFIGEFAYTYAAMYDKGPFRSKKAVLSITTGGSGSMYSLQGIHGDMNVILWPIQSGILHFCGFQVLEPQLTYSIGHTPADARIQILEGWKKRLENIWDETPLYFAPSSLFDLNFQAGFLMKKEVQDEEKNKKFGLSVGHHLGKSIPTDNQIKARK

Row | SMILES | fold induction at 48 h, 25 µM (CYP1A1 [3]) | fold change (FC) [4] | fold change (FC) [5] | fold induction at 48 h, 10 µM (CYP1A1 [6]) | viability at 48 h, 25 µM [1] [%] | viability at 48 h, 5 µM [2] [%] | also measured
1 | COc1cc(OC)c2c(c1)OC(=O)/C2=C\c1ccccc1OC | 1.03 | 1.79 | 3.57 | – | 107 | 118 | –
2 | COc1cc(/C=C2\Oc3cc(O)cc(O)c3C2=O)ccc1O | 1.06 | 1.53 | 2.54 | – | 98 | 97 | –
3 | COc1cc(OC)c2c(c1)O/C(=C\c1ccccc1)C2=O | – | 7.7 | – | 2.04 | – | 93 | Activity (Hepa-1c1c7 [7]): Active; Activity (Hepa-1c1c7 [8]): Active; Activity [9]: Active; Activity [10]: Active
4 | O=C1/C(=C/c2ccccc2O)Oc2ccccc21 | – | 1.41 | 1.61 | – | 102 | 110 | fold induction at 48 h, 5 µM (CYP1A1 [11]): 1.4; Activity (Hepa-1c1c7 [7]): inactive; Activity (Hepa-1c1c7 [12]): inactive
5 | COc1cc(OC)c2c(c1)OC(Cc1ccccc1O)C2=O (stereo unspecified) | – | 1.55 | – | – | – | 102 | Activity (Hepa-1c1c7 [7]): inactive; Activity (Hepa-1c1c7 [12]): inactive
6 | O=C1Oc2ccc(O)cc2/C1=C/c1ccc(Cl)cc1 | – | 2.49 | – | 1.04 | – | 90 | –
7 | O=C1/C(=C/c2ccccc2Cl)Oc2cc(O)cc(O)c21 | – | 2.64 | – | 1.18 | – | 101 | –
8 | O=C1/C(=C/c2ccc(Cl)cc2)Oc2cc(O)ccc21 [6-HYDROXY-4'-CHLORO AURONE] | 1.24 | 1.51 | 2.55 | – | – | 120 | –
9 | COc1cc(OC)c2c(c1)OC(=O)/C2=C\c1ccccc1 | 1.04 | 1.43 | 2.1 | – | 96 | 100 | –
10 | COc1cc(OC)c2c(c1)O/C(=C\c1ccccc1F)C2=O | – | – | – | – | – | 66 | fold change (FC) [13]: 2.6
11 | O=C1/C(=C/c2cccc(O)c2)Oc2cc(O)ccc21 | 1.08 | 1.64 | 2.92 | – | 106 | 112 | –
12 | COc1cc(OC)c2c(c1)O/C(=C\c1ccccn1)C2=O | – | 2.26 | – | 0.98 | – | 92 | –
13 | COc1cc(OC)c2c(c1)O/C(=C\c1ccc(F)cc1)C2=O | – | – | – | – | – | 93 | fold change (FC) [13]: 2.16
14 | O=C1Oc2ccc(O)cc2/C1=C/c1ccccc1O | – | 2.43 | – | 1.12 | – | 115 | –
15 | COc1cc(OC)c2c(c1)O/C(=C\c1cccc(Cl)c1)C2=O | – | 3.98 | – | – | – | 103 | fold induction at 48 h, 5 µM (CYP1A1 [11]): 1.18
16 | COc1cc(OC)c2c(c1)O/C(=C\c1ccncc1)C2=O | 1.73 | 1.82 | 4.5 | – | 110 | 101 | –
17 | COc1cc(OC)c2c(c1)O/C(=C\c1ccccc1Cl)C2=O | – | 5.6 | – | – | – | 105 | fold induction at 48 h, 5 µM (CYP1A1 [11]): 1.55
18 | O=C1/C(=C/c2ccc(O)cc2)Oc2cc(O)cc(O)c21 | 1.05 | 1.23 | 1.95 | – | 98 | 105 | –
19 | O=c1cc(-c2ccccc2)oc2ccc3ccccc3c12 | – | – | – | – | – | – | Activity [14]: inactive
20 | COc1cccc(/C=C2\Oc3cc(O)cc(O)c3C2=O)c1 | – | 2.15 | – | 1.13 | – | 112 | –

Continued, in another order:

Row | fold induction at 48 h, 25 µM (CYP1A1 [3]) | fold change (FC) [4] | fold change (FC) [5] | fold induction at 48 h, 10 µM (CYP1A1 [6]) | SMILES | viability at 48 h, 25 µM [1] [%] | viability at 48 h, 5 µM [2] [%] | also measured
21 | 1.68 | 3.1 | – | – | COc1ccccc1/C=C1\Oc2ccc(O)cc2C1=O | 95 | 97 | –
22 | – | 4.68 | – | 2.95 | O=C1/C(=C/c2cccc(Cl)c2)Oc2ccc(O)cc21 | – | 101 | –
23 | – | 2.53 | – | 0.97 | COc1cc(OC)c2c(c1)O/C(=C\c1cccc(O)c1O)C2=O | – | 88 | –
24 | – | 4.47 | – | – | COc1cc(OC)c2c(c1)O/C(=C\c1cccc(F)c1)C2=O | – | 89 | fold induction at 48 h, 5 µM (CYP1A1 [11]): 1.48
25 | – | 2.85 | – | 1.05 | O=C1/C(=C/c2cccc(Cl)c2)Oc2cc(O)ccc21 | 98 | 111 | –
26 | – | 2.2 | – | 1 | O=C1/C(=C/c2ccccc2F)Oc2cc(O)cc(O)c21 | 96 | 110 | –
27 | 1.07 | 1.45 | 2.11 | – | O=C1/C(=C/c2ccccc2O)Oc2cc(O)ccc21 | 102 | 113 | –
28 | – | 2.12 | – | 0.97 | COc1cc(OC)c2c(c1)OC(=O)/C2=C\c1ccccc1Cl | – | 90 | –
29 | – | 2.65 | – | 2.01 | O=C1/C(=C/c2ccccc2O)Oc2ccc(O)cc21 | 104 | 99 | –
30 | 1.16 | 1.2 | 2.07 | – | COc1cc(OC)c2c(c1)O/C(=C\c1cccc(O)c1)C2=O | 100 | 104 | –
